This is an account of results in ChEMBL document CHEMBL3259663, “3-Amido-3-aryl-piperidines: A Novel Class of Potent, Selective, and Orally Active GlyT1 Inhibitors” (ACS Med Chem Lett, 2014).

A short description of data set [1]: Intrinsic clearance in mouse liver microsomes. Type of data set: ADME. As to conditions: read-out: CLH.
The target in data set [2] is T1, Sodium- and chloride-dependent glycine transporter 1 (Mus musculus, UniProt P28571).
T1 sequence (P28571 whole entry): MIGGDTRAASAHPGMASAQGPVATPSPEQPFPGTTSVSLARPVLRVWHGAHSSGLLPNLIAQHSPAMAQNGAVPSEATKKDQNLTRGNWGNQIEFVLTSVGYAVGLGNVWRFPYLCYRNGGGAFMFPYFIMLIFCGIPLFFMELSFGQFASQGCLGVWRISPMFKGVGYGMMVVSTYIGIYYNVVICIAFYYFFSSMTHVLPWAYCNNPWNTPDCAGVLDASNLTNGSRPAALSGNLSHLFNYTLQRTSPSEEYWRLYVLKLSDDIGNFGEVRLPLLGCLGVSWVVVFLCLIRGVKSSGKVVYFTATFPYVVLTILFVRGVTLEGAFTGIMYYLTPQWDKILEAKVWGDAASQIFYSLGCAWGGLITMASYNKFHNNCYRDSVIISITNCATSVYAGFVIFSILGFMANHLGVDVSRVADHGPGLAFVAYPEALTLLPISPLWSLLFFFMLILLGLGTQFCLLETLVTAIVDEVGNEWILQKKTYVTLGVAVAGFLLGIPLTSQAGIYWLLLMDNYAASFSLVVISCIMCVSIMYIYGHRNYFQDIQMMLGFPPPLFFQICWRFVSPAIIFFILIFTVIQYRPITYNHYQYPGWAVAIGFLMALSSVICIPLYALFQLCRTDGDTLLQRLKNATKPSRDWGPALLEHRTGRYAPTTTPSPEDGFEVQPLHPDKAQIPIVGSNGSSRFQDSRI
Description: Inhibition of mouse GlyT1.

In data set [3] the target is hERG (KCNH2) (Homo sapiens, UniProt Q12809). In words: Inhibition of human ERG channel by Patch clamp assay.
hERG (KCNH2), sequence (Q12809 whole entry): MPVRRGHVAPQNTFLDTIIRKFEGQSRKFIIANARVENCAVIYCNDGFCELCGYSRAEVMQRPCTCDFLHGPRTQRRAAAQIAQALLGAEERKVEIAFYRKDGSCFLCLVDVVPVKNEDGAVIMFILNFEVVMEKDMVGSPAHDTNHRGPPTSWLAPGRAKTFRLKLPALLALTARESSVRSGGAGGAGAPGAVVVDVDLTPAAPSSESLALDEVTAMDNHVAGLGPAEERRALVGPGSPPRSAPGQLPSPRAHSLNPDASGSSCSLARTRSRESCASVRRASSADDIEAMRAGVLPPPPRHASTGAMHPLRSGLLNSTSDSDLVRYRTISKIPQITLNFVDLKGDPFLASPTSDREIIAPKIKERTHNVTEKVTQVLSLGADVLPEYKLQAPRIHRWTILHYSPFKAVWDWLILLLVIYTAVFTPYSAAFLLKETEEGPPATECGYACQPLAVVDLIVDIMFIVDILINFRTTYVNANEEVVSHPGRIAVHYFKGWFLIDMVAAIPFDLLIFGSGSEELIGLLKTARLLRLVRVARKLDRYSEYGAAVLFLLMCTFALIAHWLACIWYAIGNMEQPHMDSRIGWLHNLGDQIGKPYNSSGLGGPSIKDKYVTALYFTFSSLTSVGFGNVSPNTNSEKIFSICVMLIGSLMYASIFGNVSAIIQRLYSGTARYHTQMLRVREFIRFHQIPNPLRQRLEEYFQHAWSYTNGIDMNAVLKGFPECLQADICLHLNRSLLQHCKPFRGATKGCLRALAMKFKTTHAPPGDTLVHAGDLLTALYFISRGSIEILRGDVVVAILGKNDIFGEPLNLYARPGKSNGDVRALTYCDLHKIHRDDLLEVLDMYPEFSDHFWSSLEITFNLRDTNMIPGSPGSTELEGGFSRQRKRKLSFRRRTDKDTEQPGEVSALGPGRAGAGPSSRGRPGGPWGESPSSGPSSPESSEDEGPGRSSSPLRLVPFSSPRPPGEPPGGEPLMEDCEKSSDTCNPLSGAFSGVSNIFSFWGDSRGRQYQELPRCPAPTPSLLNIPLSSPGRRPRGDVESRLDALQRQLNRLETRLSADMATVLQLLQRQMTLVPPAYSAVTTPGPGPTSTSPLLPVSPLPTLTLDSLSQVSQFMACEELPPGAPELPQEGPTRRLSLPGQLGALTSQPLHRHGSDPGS
The nature of data set [4]: Dissociation constant, pKa of the compound by capillary electrophoresis. Format: physicochemical. An outline of the steps: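 pKa determined by capillary electrophoresis.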
The test system of data set [5] is Striatum. In words: Maximal induction of extracellular glycine level in rat striatum at 10 mg/kg, po relative to basal level. Type of data set: functional. An outline of the steps: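 Rat striatal microdialysis after a 10 mg/kg oral dose. Extracellular glycine measured as fold over basal levels, with sampling stopped at 3 h. Plasma and brain exposures determined at 3 h post-dose. n = 6.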

Data set [6] has as its system MDR1 (P-gp). In words: Efflux ratio of permeability in pig LLC-PK1 cells expressing human MDR1. Type of data set: ADME, cell-based, Sus scrofa. An outline of the steps: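 Efflux ratio measured in LLC-PK1 cells stably expressing human MDR1 or mouse MDR1A.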
For data set [7], the target named is Cytochrome P450 3A4 (Homo sapiens, UniProt P08684). Description: Inhibition of CYP3A4 (unknown origin). Type of data set: ADME.
Cytochrome P450 3A4, sequence (P08684 whole entry): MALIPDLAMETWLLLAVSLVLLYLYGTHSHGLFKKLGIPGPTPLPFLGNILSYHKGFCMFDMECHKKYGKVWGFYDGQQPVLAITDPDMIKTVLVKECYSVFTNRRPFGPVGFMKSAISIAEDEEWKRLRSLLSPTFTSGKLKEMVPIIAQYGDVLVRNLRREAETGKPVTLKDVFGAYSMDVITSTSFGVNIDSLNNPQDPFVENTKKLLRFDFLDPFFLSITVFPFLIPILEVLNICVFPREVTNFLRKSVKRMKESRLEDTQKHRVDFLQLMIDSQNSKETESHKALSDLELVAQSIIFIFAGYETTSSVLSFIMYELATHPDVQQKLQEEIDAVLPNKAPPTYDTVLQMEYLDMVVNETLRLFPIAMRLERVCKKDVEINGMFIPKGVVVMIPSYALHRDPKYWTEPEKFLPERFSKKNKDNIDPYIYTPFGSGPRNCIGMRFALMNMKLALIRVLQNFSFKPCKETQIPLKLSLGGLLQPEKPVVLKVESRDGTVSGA
In data set [8] the target is Cytochrome P450 2C9 (Homo sapiens, UniProt P11712). Description: Inhibition of CYP2C9 (unknown origin). Format: ADME.
Cytochrome P450 2C9, sequence (P11712 whole entry): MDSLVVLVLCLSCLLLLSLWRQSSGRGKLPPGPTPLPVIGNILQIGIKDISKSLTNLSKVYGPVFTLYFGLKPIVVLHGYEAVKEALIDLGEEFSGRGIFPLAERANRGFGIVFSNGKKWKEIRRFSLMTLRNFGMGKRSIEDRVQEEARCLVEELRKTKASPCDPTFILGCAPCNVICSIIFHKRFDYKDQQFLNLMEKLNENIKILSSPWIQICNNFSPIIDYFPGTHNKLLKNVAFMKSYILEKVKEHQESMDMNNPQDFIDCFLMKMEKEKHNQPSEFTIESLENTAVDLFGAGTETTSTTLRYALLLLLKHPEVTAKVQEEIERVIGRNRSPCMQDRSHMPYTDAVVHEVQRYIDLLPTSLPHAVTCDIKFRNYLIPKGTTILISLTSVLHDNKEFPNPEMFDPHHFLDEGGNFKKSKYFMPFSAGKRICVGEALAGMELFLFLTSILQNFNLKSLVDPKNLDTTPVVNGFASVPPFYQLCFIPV
Data set [9] can be described thus: Oral bioavailability in mouse at 7.7 mg/kg. Format: ADME, organism-based. As to conditions: in vivo. In a few lines:
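Mouse PK after a 7.7 mg/kg oral dose. Brain/plasma ratio taken at 1.5 h. Values are the average of two independent experiments.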

As to `COc1cc(C(F)(F)F)cc(SC)c1C(=O)N[C@@]1(c2ccccc2)CCCN(C)C1`, the microsomal CLint in data set [1] turned out to be 54 µL/min/mg. In data set [2], the midpoint of the response, the EC50, lay at 0.005 µM. Also, in data set [3], the 20% effect level (IC20) was put at 5.4 µM. Moreover, in [4], the pKa stood at 7.72. Further, in [5], the “fold change (FC)” value was 1.7. Also, the efflux ratio in [6] came to 0.9. Also, the IC50 in data set [7] and in data set [8] was > 50 µM each time. Also, the bioavailability in data set [9] stood at 100%.

As usually defined, the EC50 is the concentration giving half of the maximal effect. Low values mean an effect from little substance, high ones a need for much substance. In general, IC20 refers to the concentration at which the effect reaches the 20% level. Read a high IC20 as a need for much substance. By pKa is commonly meant the negative logarithm of the acid dissociation constant. The term efflux ratio denotes a quotient of directional permeabilities that is used to spot active efflux. Usually IC50 stands for the concentration at which inhibition is half-maximal. The low end stands for higher potency, the high end for lower potency. As a reminder, the bioavailability is dose-corrected exposure relative to a reference, in per cent.
